From PubChem BioAssay
Only some compounds are listed: those with a hit (about 1% of all), similar ones and a draw of the others.
Yeast tox = yeast growth toxicity, wild-type and mutant, primary screen, cytotoxicity control for eIF2B function restoration project, wild-type and eIF2Bepsilon R284H mutant, A595; S. cerevisiae wild-type growth, A595 turbidity, 16 h; 0.3% of 30,000 active; growth inhibition, % at 25 µM (by protocol); AID 685, 2007;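 active = mutant and wild-type yeast strains alike exhibit over 30% growth inhibition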;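 also: 0% = untreated cell controls and 100% = YPD media blanks without cells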
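System – wild-type and eIF2Bepsilon-R284H mutant S. cerevisiae, screened separately · Measured by – absorbance at 595 nm (turbidity) · Timing – 16 h compound exposure during growth at 30 °C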
eIF2B yeast act = GCN4-lacZ reporter reduction in eIF2B-epsilon mutant yeast, primary screen, S. cerevisiae, eIF2B-epsilon R284H, Beta-Glo luminescence; inhibition, % at 25 µM (by protocol); 0.91% of 27,000 active; AID 688, 2007;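 active = mutant luminescence inhibited past about 50% while wild type luminescence and mutant growth stay under set limits, limit read from the data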
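Times: 16 h growth with compound at 30 °C, 90 min Beta-Glo step; Assay system: yeast eIF2B-epsilon R284H mutant carrying GCN4–beta-galactosidase fusion; Measure: % inhibition of reporter signal and growth versus controls; Dosing: one concentration, 25 µM, 0.25% DMSO; Buffer or medium: YPD yeast growth medium; Measured by: Beta-Glo luminescence plus absorbance at 595 nm.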
* hit, by the source's call; ? = inconclusive; . = not tested or not shown.

SMILES	Yeast tox	eIF2B yeast act
CCCOc1ccc(C(=O)N2CCCc3ccccc32)cc1	-14	73*
COc1cc(S(=O)(=O)N2CCN=C2c2ccccc2)ccc1F	?	-20
CCCc1cc(=O)[nH]c(SCC(=O)c2cc(C)n(C(C)COC)c2C)n1 (stereo not drawn)	14	57*
COc1cc(/C=C2\C(=O)N(CCC#N)N=C2C)c(Br)cc1OC(C)C	-17	53*
CC(C)CC(c1nnnn1CCc1ccccc1)N1CCC(C(N)=O)CC1 (stereo not drawn)	-3	24
O=C1C(=O)c2ccc(-c3ccccc3)cc2-c2ccccc21	38	43
CCNC(=O)CC1C(=O)N(c2ccccc2)C(=O)N1CCc1ccc(OC)cc1 (stereo not drawn)	5	14
CCCOc1ccc(CC(=O)NCC2(c3ccccc3)CCOCC2)cc1OC	18	12
O=C(O)CN1CCCC1=Nc1ccccc1	8	.
Cn1c(=O)c(=O)n(C)c2cc(S(=O)(=O)N3CCCCCC3)ccc21	0	58*
O=C(CN1C2CCCC1CC(NC(=O)c1ccccc1)C2)Nc1nccs1 (stereo not drawn)	5	10
CCN1CCN(C(c2ccc(OC)cc2)C(O)C(=O)c2c[nH]c3ccccc23)CC1 (stereo not drawn)	21	.
O=C(O)C1CC=CCC1C(=O)NCc1ccc2c(c1)OCO2 (stereo not drawn)	9	4
CCOC(=O)C1=C(C)NC(C)=C(C(=O)OCC)C1C(=O)OCC(=O)N1CCc2ccccc2C1	0	59*
Cc1cccc(C)c1OCc1nnc2c3cnn(C)c3ncn12	13	-12
O=C(c1cccs1)N1CCC(c2ccccc2)C1 (stereo not drawn)	18	71*
CCOC(=O)Cn1c(=O)c2c(nc3n2CCN3c2ccc(C)cc2)n(C)c1=O	10	-22
c1ccc(N(c2ccccc2)c2nc(-n3ccnc3)nc(-n3ccnc3)n2)cc1	101*	95
COn1c(SCc2ccc(C)cc2C)nc2ccccc2c1=O	15	13
C=CCNS(=O)(=O)CC12CCC(CC1=O)C2(C)C (stereo not drawn)	5	.
CCC(=C(c1ccc(OC)cc1)c1ccc(OC)cc1)c1cn(CC(O)CN2CCN(C)CC2)c2ccccc12 (stereo not drawn)	102*	97
C=CCc1c(C)c(C#N)c2nc3ccccc3n2c1NCCN(C)C	95*	95
CCOc1ccc(-n2nc3c(-n4ncc(C#N)c4N)nnc(C)c3c2C)cc1	-45	11
CCc1c(C)nc2cc(-c3cc(OC)cc(OC)c3)nn2c1N1CCN(CCN2CCOCC2)CC1	-2	.
Cn1c(=O)[nH]c(=O)c2c1nc(Br)n2Cc1ccccc1Cl	10	9
SMILES	Yeast tox	eIF2B yeast act
O=C1c2ccccc2C(=O)C1c1ccncc1	20	67*
N/C(Cc1ccc([N+](=O)[O-])cc1)=N\OC(=O)c1ccc([N+](=O)[O-])cc1	5	16
Cn1c(-c2ccc(C=O)s2)nc2c3ccccc3c3ccccc3c21	6	2
N#CC1=C(SCC(=O)c2ccc(Cl)cc2)NC2=C(C(=O)CCC2)C1c1ccco1 (stereo not drawn)	5	51*
Cc1ccc(-c2cc(-c3ccccc3Cl)[nH]n2)c(O)c1	64*	30
N/C(Cc1ccc(Cl)cc1)=N\OC(=O)c1ccccc1	71*	0
CCCCSc1nc2sc3c(c2c(=O)[nH]1)CCC3	-20	16
COc1ccc(C(=O)Nn2c(C)nnc2-n2nc(C)cc2C)cc1OC	0	56*
COc1ccc(NC(=O)CCNC(=O)Cn2cnc3ccccc3c2=O)c(OC)c1	-4	-11
CCOc1ccccc1C(=O)N(Cc1ccccc1)Cc1cc2cc3c(cc2[nH]c1=O)OCCO3	2	-28
O=C(c1ccccc1)N1CCc2ccccc21	27	12
CC(C)(C)SCCNC(=O)c1ccc(Cl)c(S(=O)(=O)N2CCOCC2)c1	0	52*
CCn1c(Sc2nc(C)nc3scc(-c4cccs4)c23)n[nH]c1=O	46*	41
CCOc1ccc(N(C(C)C(=O)NCc2ccco2)S(C)(=O)=O)cc1 (stereo not drawn)	8	10
O=c1ccc(Cc2ccccn2)n[nH]1	16	-28
Clc1ccc(Cl)c(-c2ccc(/C=N/c3ncn[nH]3)o2)c1	3	-26
O=C(Nc1ccc(Cl)c(Cl)c1)OCCNC(=O)c1cccc(Cl)c1	2	19
COCC(=O)NC(c1ccccc1)c1ccccc1	9	62*
Cc1ccc(-n2nc(C)c3c2OC(N)=C(C#N)C3c2ccccc2F)cc1 (stereo not drawn)	-2	24
COCC(=O)Nc1cc(OC)c(Cl)cc1OC	-5	55*
Cc1ccc(CO/N=C\Cc2snc(Sc3ncc(C(F)(F)F)cc3Cl)c2C#N)cc1	20	13
Cc1ccc(Nc2cc(C)nn2-c2nc(C)cc(=O)[nH]2)cc1	78*	98
COc1ccc(C2Oc3ccccc3N2C(C)=O)cc1 (stereo not drawn)	-34	0
CC(=O)c1cccc(-n2nnnc2SCC(=O)Nc2ccccc2N2CCCCC2)c1	7	19
COc1ccccc1NC(=O)NS(=O)(=O)c1ccc(C)cc1	10	.
SMILES	Yeast tox	eIF2B yeast act
Cc1cc(NCc2ccc(F)cc2Cl)n2nnnc2n1	16	64*
Cc1ccc(NCc2nnc(SCC(=O)Nc3cccc(O)c3)n2CC2CCCO2)c(C)c1 (stereo not drawn)	16	22
CCc1c(C)nc2cc(-c3ccc(OC)c(OC)c3)nn2c1N1CCCC1	12	15
COc1ccc(OCC(=O)NCc2cccnc2)cc1	.	12
Cc1cccc(Cn2cnc3c(nnn3Cc3ccc(Cl)cc3)c2=O)c1	-16	59*
COc1ccc(C2(NC(C)=O)CCN(C(=O)c3cccs3)CC2)cc1	12	20
COc1ccc(Oc2c(-c3ccc(O)cc3O)n[nH]c2C)cc1	6	-1
CCCCN(CCCC)C(=O)c1ccccc1NC(=O)CN1C(=O)c2ccccc2C1=O	6	14
COC(=O)c1ccccc1NC(=O)CSc1nc(-c2ccco2)cc(C(F)(F)F)n1	-5	66*
Cc1ccc(C)c(N=C2CCCN2Cc2ccccc2)c1C#N	.	57*
Cc1ccc(C2=[N+]([O-])C3(CCCCC/C3=N\NC(N)=S)N(O)C2(C)C)o1 (stereo not drawn)	12	.
Cc1cc2c(cc1C)CSC(c1ccc3ccccc3c1O)SC2	-36	.
O=C(Nc1nc2ccc(Cl)cc2s1)C1CCCO1 (stereo not drawn)	30*	.
CCCCCCn1ccc(=N)cc1	-8	-17
Cc1noc(C)c1C(=O)Nc1ccc2c(c1)CCC2	.	65*
Cc1ccccc1N1C(=O)c2ccccc2NC1c1ccncc1 (stereo not drawn)	0	.
O=C(NC1CCCCC1)Sc1ccc(Cl)cc1	41*	9
CCC(C)C(NC(=O)C(C)NC(=O)CNC(=O)CNC(=O)OCc1ccccc1)C(=O)OC (stereo not drawn)	.	29
CCCCNS(=O)(=O)c1cccc(S(=O)(=O)N2CCCC2)c1	-9	53*
CC1Cc2ccccc2N1C(=O)c1cc2c(=O)n3ccccc3nc2n1C (stereo not drawn)	-2	-5
CCOC(=O)CN1C(=N)N(c2nc(NC(C)C)nc(NC(C)C)n2)CC1=O	-4	6
Cc1nnc2sc(-c3ccncc3)nn12	5	64*
CCCC(=O)Nc1sc(C(=O)OC)c(C)c1C(N)=O	-9	58*
Cc1ccc(-c2cc(C(=O)Nc3c(C)n(C)n(-c4ccccc4)c3=O)[nH]n2)c(O)c1	-14	.
COc1ccc(C2=NOC(CN3C(=O)c4ccccc4S3(=O)=O)C2)cc1 (stereo not drawn)	.	43
CCOc1cc(-c2nc(-c3ccc(C)nc3OCC)no2)cc(OCC)c1OCC	.	56*
O=c1c(C(c2nnnn2C2CCCCC2)N2CCCCC2)coc2ccc(Cl)cc12 (stereo not drawn)	-17	15
